In data set [1] the test system is Rattus norvegicus. As to the kind of experiment: Total plasma clearance was determined for the compound after iv dose of 4.74 mg/kg in rats. It counts as ADME, organism-based. Also on record: dose 4.74 mg/kg, route intravenous. The note with it: in vivo.
Data set [2] deals with Rattus norvegicus. Put plainly: Area under curve was determined for the compound after iv dose of 4.74 mg/kg in rats. It counts as ADME, organism-based. On the set-up: dose 4.74 mg/kg, route intravenous. The note with it: in vivo.
A short description of data set [3]: Half-life after iv dose of 4.74 mg/kg in rats. It counts as ADME, organism-based. Also on record: dose 4.74 mg/kg, route intravenous. The note with it: rat, in vivo.
Data set [4] concerns the target T1, GABA-A receptor; anion channel (Rattus norvegicus) (UniProt O09028+P15431+P18506+P18508+P19969+P20236+P23574+P23576+P28471+P28473+P30191+P62813+P63079+P63138+Q91ZM7+Q9ES14). As to the kind of experiment: (§1) Displacement of [3H]flunitrazepam from GABA-A benzodiazepine receptor of rat cortical membranes. Format: cell membranes. Also on record: concentration or dose not given beside the values. The note with it: Membrane, concentration not given here. In outline:
(§2)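 Rat membranes incubated 60 min at 4 °C with [3H]flunitrazepam, 50 µg membrane protein and graded test drug in 200 µL containing NaCl, 10 mM Hepes/Tris pH 7.4 and 1 mM MgCl2; bound ligand separated by rapid filtration on GF/B; mean affinity, SE ≤10% of mean.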

The target of data set [5] is GABA-A receptor; anion channel. Described as §1. It counts as cell membranes, Membrane. In outline:
as §2

In data set [6] the target is T1, GABA-A receptor; anion channel (Rattus norvegicus). As to the kind of experiment: Shift in [35S]TBPS binding to GABA-A Benzodiazepine receptor of rat brain membrane.
Data set [7] addresses T2, GABA-A receptor; alpha-1/beta-2/gamma-2 (Homo sapiens) (UniProt P14867+P47870+P18507). Put plainly: (§3) In vitro GABA-mediated chloride current in A293 cells expressing GABA-A benzodiazepine receptor alpha-1-beta-2-gamma-2 subunits at 5 uM. It counts as functional, cell-based. The note with it: HEK293.
Data set [8] has as its target GABA A receptor alpha-3/beta-2/gamma-2 (Homo sapiens) (UniProt P47870+P18507+P34903). Put plainly: In vitro GABA-mediated chloride current in A293 cells expressing GABA-A benzodiazepine receptor alpha-3-beta-2-gamma-2 subunits at 5 uM. It counts as functional, cell-based. The note with it: HEK293.
For data set [9], the species on record is Mus musculus. As to the kind of experiment: Ability to antagonize the muscle relaxation effect in mice caused by a benzodiazepine full agonist, triazolam. Format: functional. In outline: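 Muscle relaxation induced by triazolam; test compound and triazolam given separately, traction scored 30 min after dosing; ED50 for blocking the relaxant effect.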

The test system of data set [10] is Mus musculus. As to the kind of experiment: In vivo efficacy is evaluated by percent control of cerebellar GMP levels in (drug+stress) treated mice/mice under stress. It counts as functional. Also on record: concentration or dose not given beside the values. In outline:
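Male CF-1 mice given drug orally in vehicle 122 before electric footshock stress, controls given vehicle (1 mL/100 g); killed 30 min after treatment; cerebellum homogenized in 1% perchloric acid, iced 30 min, boiled 5 min, spun 17000g 20 min; supernatant cGMP by radioimmunoassay, expressed as % of stress control.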

The test system of data set [11] is Mus musculus. Put plainly: In vivo acute electroshock physical dependence activity in mice; Not active. It counts as functional, organism-based.
Data set [12] has as its system Rattus norvegicus. Put plainly: In vivo efficacy evaluated for ability to antagonize metrazole induced clonic convulsions in rat after ip injection. Format: functional.
For data set [13], the system named is Rattus norvegicus. As to the kind of experiment: Geller-cook activity was determined using wilcoxon signed rank test on non punished schedule at dose 0.3 mg/kg. Format: functional. In outline:
(§4)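 Geller–Cook conflict schedule with punished and nonpunished response rates recorded per treatment; 6 animals per dose, controls 12–17; each dose compared to its own control by Wilcoxon signed rank test, p < 0.05.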

Data set [14] has as its system Rattus norvegicus. As to the kind of experiment: Geller-cook activity was determined using wilcoxon signed rank test on non punished schedule at dose 1 mg/kg. It counts as functional. In outline:
as §4

The subject of data set [15] is Rattus norvegicus. As to the kind of experiment: Geller-cook activity was determined using wilcoxon signed rank test on non punished schedule at dose 3 mg/kg. It counts as functional. In outline:
as §4

Data set [16] concerns Rattus norvegicus. As to the kind of experiment: Geller-cook activity was determined using wilcoxon signed rank test on punished schedule at dose 0.3 mg/kg. It counts as functional. In outline: as §4
Data set [17] deals with Rattus norvegicus. Put plainly: Geller-cook activity was determined using wilcoxon signed rank test on punished schedule at dose 1 mg/kg. Format: functional. In outline:
as §4

The subject of data set [18] is Rattus norvegicus. As to the kind of experiment: Geller-cook activity was determined using wilcoxon signed rank test on punished schedule at dose 3 mg/kg. It counts as functional. In outline: as §4
Data set [19] has as its system Rattus norvegicus. Put plainly: Mean number of shocks in vogel''s punished licking assay in rats by 3 mg/kg Diazepam. Format: functional. In outline:
(§5)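 Vogel punished licking test in rats; number of shocks accepted recorded per dose group (n 6–10); each dose compared with the 0 mg/kg group of the same experiment by Wilcoxon rank sum test.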

Data set [20] has as its system Rattus norvegicus. As to the kind of experiment: Mean number of shocks produced by the compound in rats at a dose of 0 mg/kg was determined by vogel's punished licking assay. It counts as functional. In outline: as §5
Data set [21] concerns Rattus norvegicus. As to the kind of experiment: Mean number of shocks produced by the compound in rats at a dose of 0.3 mg/kg was determined by vogel's punished licking assay. It counts as functional. In outline: as §5
For data set [22], the system named is Rattus norvegicus. Put plainly: Mean number of shocks produced by the compound in rats at a dose of 1 mg/kg was determined by vogel's punished licking assay. Format: functional. In outline: as §5
Data set [23] relates to Rattus norvegicus. Put plainly: Mean number of shocks produced by the compound in rats at a dose of 10 mg/kg was determined by vogel's punished licking assay. Format: functional. In outline: as §5
For data set [24], the system named is Rattus norvegicus. As to the kind of experiment: Mean number of shocks produced by the compound in rats at a dose of 3 mg/kg was determined by vogel's punished licking assay. It counts as functional. In outline:
as §5

Data set [25] has as its target T2, GABA-A receptor; alpha-1/beta-2/gamma-2 (Homo sapiens). Described as §3. Format: functional, cell-based. The note with it: HEK293. This is another data set of the same source.
The target in data set [26] is T1, GABA-A receptor; anion channel (Rattus norvegicus). Put plainly: Inhibition of [35S]TBPS binding to GABA-A Benzodiazepine receptor of rat brain membranes. Format: cell membranes. The note with it: Membrane.
Data set [27] deals with Mus musculus. Put plainly: In vivo acute electroshock physical dependence activity in mice; Active. It counts as functional, organism-based.
Data set [28] is described as follows: Area under curve was determined for the compound after po dose of 5.46 mg/kg in rats. It counts as ADME, organism-based. On the set-up: dose 5.46 mg/kg, route oral. The note with it: rat, in vivo.
Data set [29] in a line: Maximum serum concentration after po dose of 5.46 mg/kg in rats. It counts as ADME, organism-based. On the set-up: dose 5.46 mg/kg, route oral. The note with it: rat.
Data set [30] can be described thus: Time at which Cmax was reached was determined for the compound after po dose of 5.46 mg/kg in rats. On the set-up: dose 5.46 mg/kg, route oral. It counts as ADME, organism-based. The note with it: rat, in vivo. In outline: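 Male Sprague–Dawley rats dosed orally with compound in a solution formulation, n = 3–4 per compound; serum drug concentrations measured over time, lower limit of quantitation 50 ng/mL. Tmax reported as the range of observed values across animals.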

The nature of data set [31]: Half-life after po dose of 5.46 mg/kg in rats. It counts as ADME, organism-based. On the set-up: dose 5.46 mg/kg, route oral. The note with it: rat, in vivo.
Data set [32] deals with T1, GABA-A receptor; anion channel (Rattus norvegicus). The note with it: Membrane.

Calls of active or inactive are those of the source. No cut-off for these calls is given here.

`C[C@@H]1CN(C(=O)N2Cc3c(C(=O)OC(C)(C)C)ncn3-c3ccc(Cl)cc32)C[C@H](C)N1C`: the Clp in data set [1] was 45.2 mL/min/kg. The same compound came in with an AUC in [2] of 3570 ng·h/mL. In [3], the half-life is 0.57 h. For the same compound, the inhibition in data set [4] is 86%. In [5], this compound returned a Ki of 4.48 nM. The Shift in [6] is -0.06. For the same compound, the Change in Cl- current in data set [7] was -0.2; in data set [8], 1; in data set [25], 1. The figures for the median effective dose (ED50) in [9] and in data set [12] were 7 mg/kg and 14.8 mg/kg, respectively. This compound also registered a Control in data set [10] of 36%. The Acute electroshock activity result in [11] is “inactive”. In addition, the Gellar cook activity in data set [13] came to 38; in data set [14] it was 56; in [15], 36; in data set [16], 22; in [17] it was 53; in [18] it was 65. The “Mean no. of shocks” value came to 13 in data set [19]; 8.4 in data set [20]; 8 in data set [21]; 7 in data set [22]; 18 in data set [23]; 18 in data set [24].

In the case of `CC(C)(C)OC(=O)c1ncn2c1CN(C(=O)N1CCN(C(C)(C)C)CC1)c1cc(Cl)ccc1-2`, in [4], the inhibition was determined as 62%. Moreover, the affinity in data set [5] corresponds to a Ki of 20.9 nM. Further, in data set [26], the Shift is -0.03. Also, in [7], the Change in Cl- current came to 0.12. The figures for the ED50 in data set [9] and in data set [12] were more than 30 mg/kg and 50 mg/kg, respectively. Also, the Acute electroshock activity result in data set [27] is “Active”.

With `CC(C)(C)OC(=O)c1ncn2c1CN(C(=O)N1CCCC1)c1cc(Cl)ccc1-2.CCCC(=O)O`, the AUC in data set [28] is 3680 ng·h/mL. For the same compound, the peak level in [29] (Cmax) was 330 ng/mL. Besides, the Tmax in data set [30] turned out to be 1 h. Besides, the half-life in data set [31] is 7.6 h. In data set [5], the affinity corresponds to a Ki of 2.56 nM. Also, the Shift in [26] turned out to be 0.53. In addition, in data set [7], the Change in Cl- current stood at 0.38. Besides, the ED50 in [9] came to 14 mg/kg; in data set [12] it was 29.7 mg/kg. Besides, the Control in [10] is 105%. In addition, the Acute electroshock activity entry in data set [11] was “inactive”.

`CC(C)n1c(=O)c2c(-c3noc(C4CC4)n3)ncn2c2ccccc21` [PANADIPLON] had a Change in Cl- current in [7] of 0.04. In addition, the ED50 is 1.7 mg/kg in [9] and 1.6 mg/kg in data set [12]. In data set [10], this compound gave a Control of 87%. For the same compound, the Acute electroshock activity result in data set [11] was “inactive”. For the same compound, the Shift in [32] turned out to be 0.06.
